This passage reports Ki and Activity results from ChEMBL document CHEMBL1140896, “Morpholino, piperidino, and pyrrolidino derivatives of pyrimidine nucleosides as inhibitors of ribonuclease A: synthesis, biochemical, and crystallographic evaluation” (J Med Chem, 2009).

Calls of active or inactive are those of the source. No cut-off for these calls is given here.

For test [1], the target named is T1, Ribonuclease pancreatic (Bos taurus, UniProt P61823).
T1 sequence (P61823 whole entry): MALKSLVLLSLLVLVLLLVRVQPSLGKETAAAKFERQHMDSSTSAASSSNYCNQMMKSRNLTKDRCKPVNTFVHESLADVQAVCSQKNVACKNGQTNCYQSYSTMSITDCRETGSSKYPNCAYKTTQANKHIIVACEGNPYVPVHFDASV
Put plainly: Inhibition of bovine pancreatic RNase A by spectrophotometric method. Put shortly: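 Bovine pancreatic RNase A; spectrophotometric initial-velocity assay with 2′,3′-cCMP substrate in 0.1 M Mes-NaOH pH 6.0, 0.1 M NaCl. Ki taken from Dixon plots (1/V vs [I]) by the competitive equation; at least three repeats per set.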

Test [2] concerns the target T2, Ribonuclease pancreatic (Bos taurus) (UniProt P61823).
T2 sequence (whole entry): T1 sequence (P61823 whole entry)
Put plainly: Inhibition of bovine pancreatic RNase A assessed as effect on tRNA degradation at 0.14 mM by agarose gel based assay. Put shortly: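 Comparative gel: RNase A (stock 6.29 µM; 1.26 µM in figure) preincubated 3 h with compound (0.14 mM). Aliquots then mixed with yeast tRNA (5 mg/mL stock) for 30 min, run on 1.1% agarose gel, and residual tRNA viewed by ethidium bromide under UV.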

Test [3] has as its target T2, Ribonuclease pancreatic (Bos taurus). Briefly: Inhibition of bovine pancreatic RNase A assessed as effect on tRNA degradation by agarose gel based assay. The gist of the method:
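Qualitative gel: RNase A (stock 6.87 µM; 1.37 µM in figure) preincubated 3 h with compound at three levels (0.10–0.31 or 0.13–0.40 mM). Aliquots then mixed with yeast tRNA (5 mg/mL stock) for 30 min, run on 1.1% agarose gel, and residual tRNA stained with ethidium bromide under UV.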

Test [4] has the same target. Briefly: Inhibition of bovine pancreatic RNase A ribonucleolytic activity assessed as reduction of tRNA degradation at 0.32 mM by precipitation assay relative to control. Further details: scale not given: the % may be the effect or the level left. The gist of the method: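 Bond precipitation assay: RNase A (1.10 µM) preincubated with compound (0.32 mM) 2 h at 37 °C. Then tRNA added in Tris-HCl pH 7.5 with 5 mM EDTA and 0.5 mg/mL HSA, 30 min at 25 °C. Quenched with ice-cold perchloric acid/uranyl acetate, 30 min on ice, centrifuged; supernatant A260 compared with control.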

`O=c1ccn([C@@H]2O[C@H](CO)[C@@H](O)[C@H]2OP(=O)(O)O)c(=O)[nH]1` yielded a Ki in test [1] of 7.1 µM.

The compound `O=c1ccn([C@@H]2O[C@H](CO)[C@@H](OP(=O)(O)O)[C@H]2O)c(=O)[nH]1` yielded a Ki in test [1] of 82 µM.

As for `Cc1cn([C@H]2C[C@H](O)[C@@H](CN3CCCC3)O2)c(=O)[nH]c1=O`, the outcome in test [2] and in test [3] was Active. Also, the Activity in test [4] was 5%.

Turning to `O=c1ccn([C@@H]2O[C@H](CO)[C@@H](OP(=O)(O)O)[C@@H]2O)c(=O)[nH]1`, in test [1], the affinity, expressed as Ki, was 6 µM.

`Nc1ccn([C@@H]2O[C@H](CO)[C@@H](OP(=O)(O)O)[C@H]2O)c(=O)n1` registered a Ki in test [1] of 103 µM.

With `Cc1cn([C@H]2C[C@H](O)[C@@H](COP(=O)(O)OP(=O)(O)O[C@H]3[C@@H](O)[C@H](n4cnc5c(N)ncnc54)O[C@@H]3CO)O2)c(=O)[nH]c1=O`, the Ki in test [1] came out at 0.041 µM.

Consider `O=c1ccn([C@@H]2O[C@H](CN3CCCC3)[C@@H](O)[C@H]2O)c(=O)[nH]1`, for which the result in test [2] and in test [3] was Active. In addition, in test [4], the Activity came to 12%.

Regarding `O=c1ccn([C@@H]2O[C@H](CN3CCOCC3)[C@@H](O)[C@H]2O)c(=O)[nH]1`, the outcome in test [2] and in test [3] was Active. Moreover, the Activity in test [4] worked out at 12%.

`CCOC(=O)C1CCN(C[C@H]2O[C@@H](n3ccc(=O)[nH]c3=O)[C@H](O)[C@@H]2O)CC1` came in with a Ki in test [1] of 77 µM. Moreover, the result in test [3] was Active. Besides, the Activity in test [4] stood at 30%.

As for `O=c1ccn([C@@H]2O[C@H](CN3CCCCC3)[C@@H](O)[C@H]2O)c(=O)[nH]1`, the result in test [2] and in test [3] was Active. Moreover, in test [4], the Activity was found to be 12%.

For `Cc1cn([C@H]2C[C@H](O)[C@@H](CN3CCCCC3)O2)c(=O)[nH]c1=O`, the result in test [2] and in test [3] was Active. Further, the Activity in test [4] amounted to 5%.
